Measured values gathered from unrelated publications.
Each line is one published result; the experiments were not run side by side.
Target: Serine/threonine-protein kinase pim-1 (PIM1, Homo sapiens, UniProt P11309)

Structure (SMILES)	effect on	technique	tested at	remaining binding
O=C(NC[C@@H]1[C@H]2CN(C(=O)OCc3cc(C(F)(F)F)cc(C(F)(F)F)c3)C[C@@H]12)c1ccc2[nH]nnc2c1	cell-free assay	competition with immobilised ligand	1 µM	98%
O=C(NCC1CCOCC1)c1n[nH]cc1NC(=O)c1c(F)cccc1F	binding	competition with immobilised ligand	1 µM	100%
N#Cc1ccccc1CSc1nnc2c(n1)[nH]c1ccccc12	binding	competition with immobilised ligand	10 µM	90%
CCC(=N\O)/C(C)=C/c1ccc(F)cc1	cell-free assay	competition with immobilised ligand	1 µM	85%
C[C@@H]1CN(c2ccc3ncc(-c4ccc5[nH]nc(C6CC6)c5c4)n3n2)C[C@H](C)O1	binding	competition with immobilised ligand	0.5 µM	19%
Cc1cc(-n2nc(Cc3cc(F)cc(C(F)(F)F)c3)nc2C)ccc1C(N)=O	cell-free assay	competition with immobilised ligand	1 µM	100%
O=C(NCCCN1CCOCC1)c1ccc(Nc2ncc(Cl)c(-c3ccc(Cl)s3)n2)cc1	binding	competition with immobilised ligand	1 µM	100%
CN(c1nccc(-c2cnn3ncccc23)n1)C1CC1	binding	–	1 µM	100%
Cc1cc(NC(=O)c2cccc(S(F)(F)(F)(F)F)c2)cc(-n2ccn3nc(-c4cccnc4)cc23)c1	cell-free assay	competition with immobilised ligand	1 µM	95.6%
c1cnn2ncc(-c3ccnc(N4CCC45COC5)n3)c2c1	binding	–	1 µM	71%
O=C(c1ccc(Nc2ncc(Cl)c(-c3cc4ccccc4s3)n2)cc1)N1CCC(N2CCCC2)CC1	binding	competition with immobilised ligand	1 µM	84%
F[C@@H]1CCN(c2nccc(-c3cnn4ncccc34)n2)C1	binding	–	1 µM	100%
COc1cnc(Nc2cccc(S(N)(=O)=O)c2)nc1N1CCN(c2ccccc2)C(=O)C1	binding	competition with immobilised ligand	1 µM	100%
CN(CCCC(F)(F)F)c1nccc(-c2cnn3ncccc23)n1	binding	–	1 µM	98%
c1cncc(-c2cccc(Nc3nccc(NC4CCCCC4)n3)c2)c1	binding	competition with immobilised ligand	10 µM	42%
COc1ccnn2ncc(-c3ccnc(N(C)C)n3)c12	binding	–	1 µM	74%
Nc1cnc(N2CCc3cc(S(=O)(=O)Nc4c(F)cc(Cl)cc4F)cc(N4CCCC4=O)c32)nc1	cell-free assay	competition with immobilised ligand	1 µM	88%
